Assay results taken from PMC4969713 (Journal of Alzheimer's Disease, 2016).
Structures can show the parent of a compound that is named as a salt.

Assays:
[1] = target: norpinephrine transporter (Homo sapiens, UniProt P23975); test: Target panel binding, norpinephrine transporter
male BALB/c mice [2] = test: Elevated Plus-Maze; format: in vivo; conditions: IP; Buspirone 5 mg/kg; M2 0.05, 0.5, 1.0, 5.0 mg/kg
Summary of the method: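 Elevated plus-maze in mice. Read-outs were open/closed arm time ratio, open/closed visit ratio, defecations and total visits. Each treated group was compared with the placebo group by Student t-test.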

CYP2D6 = CYP2D6 (Homo sapiens, UniProt P10635); test: Metabolism by recombinant CYP2D6; format: in vitro ADME
guinea pigs = test: Q-T interval, guinea pigs; format: in vivo; conditions: 10 mg/kg IP
5-HT5A receptor = 5-HT5A receptor (Homo sapiens, UniProt P47898); test: Radioligand binding competition, 5-HT5A
CYP2C19 = CYP2C19 (Homo sapiens, UniProt P33261); test: Metabolism by recombinant CYP2C19; format: in vitro ADME
5-HT2C receptor = target: T1, 5-HT2C receptor (Homo sapiens, UniProt P28335); conditions: Table 2; cited from earlier work
T1 sequence (P28335 33-458): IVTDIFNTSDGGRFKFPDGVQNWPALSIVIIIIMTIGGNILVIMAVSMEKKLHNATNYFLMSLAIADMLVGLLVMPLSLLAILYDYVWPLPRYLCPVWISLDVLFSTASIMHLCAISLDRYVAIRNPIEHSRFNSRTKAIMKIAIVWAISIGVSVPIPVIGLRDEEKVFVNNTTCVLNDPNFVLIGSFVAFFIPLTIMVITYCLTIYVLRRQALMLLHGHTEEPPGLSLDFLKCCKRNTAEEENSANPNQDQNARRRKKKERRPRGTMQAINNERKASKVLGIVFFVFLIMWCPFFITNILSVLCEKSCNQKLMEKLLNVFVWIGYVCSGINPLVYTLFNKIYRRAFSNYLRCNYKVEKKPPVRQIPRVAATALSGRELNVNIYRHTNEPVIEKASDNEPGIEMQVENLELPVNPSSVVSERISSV

Adrenergic α2B = Adrenergic α2B (Homo sapiens, UniProt P18089); test: Radioligand competition, adrenergic α2B; format: binding
[3] = Metabolism in rat liver S9 fraction; format: in vitro ADME; conditions: for half-life at 1 µM / half-life at 2 µM: rat, liver S9 fraction
[4] = Pharmacokinetics in mice, IP; format: in vivo; conditions: mouse, blood
sodium channel (Site 2) = test: Target panel binding, sodium channel
5-HT2B receptor = 5-HT2B receptor (Rattus norvegicus, UniProt P30994); test: Rat stomach fundus contraction assay
Monkeys (Macaca mulatta) = test: Q-T interval, monkeys; format: in vivo; conditions: 1 mg/kg IV; not affected
male BALB/c mice [5] = test: Novel object recognition, scopolamine-induced; format: in vivo; conditions: 1.0 mg/kg scopolamine; memantine 10 mg/kg; SB-742457 0.2 or 1.0 mg/kg
Summary of the method: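 All drugs were dissolved in saline and given IP; control animals received saline vehicle. Each group had at least 8 male BALB/c mice. Read-out was novel object recognition index, reported as mean ± SE.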

[6] = system: outbreed male and female rats; test: Reproductive toxicology in rats; format: in vivo
Summary of the method: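 Outbred male and female rats weighing 220–250 g received test compound in 0.9% physiological solution intragastrically at 1.0 or 25.0 mg/kg. Assessments covered embryotoxicity, offspring development, mating and fertilization capability, and reproductive function.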

male CD1 mice = test: Maximum tolerated dose, 5-day oral; format: in vivo
Summary of the method: (§1)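 Male CD1 mice received test compound in sterile water orally at 10, 30 or 60 mg/kg once daily for 5 days (n = 8 per group). Body weight and deaths were recorded daily, followed by a 2-week observation phase. MTD was taken as the highest dose causing neither mortality nor body-weight loss.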

[7] = Maximum tolerated dose, 5-day oral; format: in vivo, mice; conditions: male, CD1, mouse, in vivo, po
Summary of the method: as §1

Caco-2 permeability = conditions: human
5-HT7 receptor = 5-HT7 receptor (Homo sapiens, UniProt P34969); conditions: Table 2; cited from earlier work
[8] = Metabolism in human liver S9 fraction; format: in vitro ADME; conditions: for half-life at 1 µM / half-life at 2 µM: human, liver S9 fraction

Sequence of 5-HT2B receptor (P30994 whole entry): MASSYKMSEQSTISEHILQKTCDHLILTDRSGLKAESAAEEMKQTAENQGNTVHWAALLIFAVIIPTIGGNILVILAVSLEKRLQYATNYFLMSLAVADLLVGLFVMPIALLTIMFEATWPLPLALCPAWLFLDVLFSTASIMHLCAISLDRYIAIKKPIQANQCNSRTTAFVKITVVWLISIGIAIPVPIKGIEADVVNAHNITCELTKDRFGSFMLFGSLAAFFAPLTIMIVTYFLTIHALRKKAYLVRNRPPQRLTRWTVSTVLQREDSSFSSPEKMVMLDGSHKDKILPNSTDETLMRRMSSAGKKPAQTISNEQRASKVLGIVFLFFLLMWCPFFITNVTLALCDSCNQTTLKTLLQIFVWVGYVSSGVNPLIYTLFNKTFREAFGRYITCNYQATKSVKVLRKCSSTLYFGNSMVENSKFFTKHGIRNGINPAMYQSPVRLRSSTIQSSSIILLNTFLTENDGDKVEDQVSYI
Sequence of Adrenergic α2B (P18089 whole entry): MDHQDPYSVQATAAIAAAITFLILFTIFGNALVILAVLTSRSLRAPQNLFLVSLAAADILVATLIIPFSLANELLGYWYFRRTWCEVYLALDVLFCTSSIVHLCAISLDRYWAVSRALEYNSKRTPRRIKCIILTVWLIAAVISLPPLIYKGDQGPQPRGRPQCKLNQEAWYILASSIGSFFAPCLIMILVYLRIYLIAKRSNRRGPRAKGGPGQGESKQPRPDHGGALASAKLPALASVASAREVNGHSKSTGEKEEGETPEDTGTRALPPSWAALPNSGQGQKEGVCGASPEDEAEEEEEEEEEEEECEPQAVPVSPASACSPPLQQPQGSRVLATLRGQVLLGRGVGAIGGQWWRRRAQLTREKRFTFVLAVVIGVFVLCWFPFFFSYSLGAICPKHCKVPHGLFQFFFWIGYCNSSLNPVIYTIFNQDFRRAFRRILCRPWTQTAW
Sequence of CYP2C19 (P33261 whole entry): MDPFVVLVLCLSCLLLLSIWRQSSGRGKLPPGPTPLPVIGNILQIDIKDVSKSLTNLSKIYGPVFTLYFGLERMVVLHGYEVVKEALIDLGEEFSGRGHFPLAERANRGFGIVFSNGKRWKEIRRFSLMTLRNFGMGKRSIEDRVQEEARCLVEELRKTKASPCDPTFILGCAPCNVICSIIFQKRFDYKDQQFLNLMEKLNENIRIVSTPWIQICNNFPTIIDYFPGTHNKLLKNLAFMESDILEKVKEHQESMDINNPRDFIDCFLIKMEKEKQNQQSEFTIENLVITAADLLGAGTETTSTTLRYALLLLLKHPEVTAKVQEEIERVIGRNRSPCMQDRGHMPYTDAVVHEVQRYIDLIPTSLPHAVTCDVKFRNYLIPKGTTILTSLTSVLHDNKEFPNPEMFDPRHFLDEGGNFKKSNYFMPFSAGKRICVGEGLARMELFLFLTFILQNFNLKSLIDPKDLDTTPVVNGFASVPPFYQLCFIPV
Sequence of CYP2D6 (P10635 whole entry): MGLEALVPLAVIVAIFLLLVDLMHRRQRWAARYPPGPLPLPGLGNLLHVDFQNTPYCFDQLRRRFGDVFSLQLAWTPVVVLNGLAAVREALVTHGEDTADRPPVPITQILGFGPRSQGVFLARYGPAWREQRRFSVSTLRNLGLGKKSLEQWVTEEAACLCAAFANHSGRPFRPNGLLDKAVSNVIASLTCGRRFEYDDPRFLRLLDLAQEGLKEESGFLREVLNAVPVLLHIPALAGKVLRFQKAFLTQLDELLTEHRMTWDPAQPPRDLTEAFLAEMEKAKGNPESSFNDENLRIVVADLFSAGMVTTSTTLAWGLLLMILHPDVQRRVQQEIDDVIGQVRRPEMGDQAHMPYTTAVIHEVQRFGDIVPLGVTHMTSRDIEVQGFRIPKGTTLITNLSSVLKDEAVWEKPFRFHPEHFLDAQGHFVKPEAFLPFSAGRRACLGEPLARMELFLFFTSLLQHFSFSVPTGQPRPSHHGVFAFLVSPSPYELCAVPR
Sequence of 5-HT5A receptor (P47898 whole entry): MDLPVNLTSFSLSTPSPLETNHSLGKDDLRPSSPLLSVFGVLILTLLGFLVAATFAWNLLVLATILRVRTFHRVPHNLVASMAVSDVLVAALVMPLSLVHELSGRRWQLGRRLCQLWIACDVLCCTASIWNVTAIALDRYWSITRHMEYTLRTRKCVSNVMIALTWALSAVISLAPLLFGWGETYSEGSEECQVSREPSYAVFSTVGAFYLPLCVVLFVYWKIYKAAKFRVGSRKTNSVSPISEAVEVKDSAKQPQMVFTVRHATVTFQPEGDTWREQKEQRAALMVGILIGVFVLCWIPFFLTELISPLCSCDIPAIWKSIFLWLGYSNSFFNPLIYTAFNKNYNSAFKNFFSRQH
Sequence of 5-HT7 receptor (P34969 whole entry): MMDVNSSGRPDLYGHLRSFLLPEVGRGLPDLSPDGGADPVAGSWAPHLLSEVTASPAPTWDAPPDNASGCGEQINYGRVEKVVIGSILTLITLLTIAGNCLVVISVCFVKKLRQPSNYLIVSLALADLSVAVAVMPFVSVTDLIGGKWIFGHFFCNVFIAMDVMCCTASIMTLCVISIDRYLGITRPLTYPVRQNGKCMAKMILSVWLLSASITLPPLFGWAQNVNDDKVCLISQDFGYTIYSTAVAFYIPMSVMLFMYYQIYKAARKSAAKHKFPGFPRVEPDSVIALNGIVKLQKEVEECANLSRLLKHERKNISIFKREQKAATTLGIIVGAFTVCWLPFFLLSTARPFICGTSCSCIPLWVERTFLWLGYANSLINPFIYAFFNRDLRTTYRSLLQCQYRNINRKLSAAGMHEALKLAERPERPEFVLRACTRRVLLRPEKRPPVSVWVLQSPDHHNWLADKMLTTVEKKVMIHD
Sequence of norpinephrine transporter (P23975 whole entry): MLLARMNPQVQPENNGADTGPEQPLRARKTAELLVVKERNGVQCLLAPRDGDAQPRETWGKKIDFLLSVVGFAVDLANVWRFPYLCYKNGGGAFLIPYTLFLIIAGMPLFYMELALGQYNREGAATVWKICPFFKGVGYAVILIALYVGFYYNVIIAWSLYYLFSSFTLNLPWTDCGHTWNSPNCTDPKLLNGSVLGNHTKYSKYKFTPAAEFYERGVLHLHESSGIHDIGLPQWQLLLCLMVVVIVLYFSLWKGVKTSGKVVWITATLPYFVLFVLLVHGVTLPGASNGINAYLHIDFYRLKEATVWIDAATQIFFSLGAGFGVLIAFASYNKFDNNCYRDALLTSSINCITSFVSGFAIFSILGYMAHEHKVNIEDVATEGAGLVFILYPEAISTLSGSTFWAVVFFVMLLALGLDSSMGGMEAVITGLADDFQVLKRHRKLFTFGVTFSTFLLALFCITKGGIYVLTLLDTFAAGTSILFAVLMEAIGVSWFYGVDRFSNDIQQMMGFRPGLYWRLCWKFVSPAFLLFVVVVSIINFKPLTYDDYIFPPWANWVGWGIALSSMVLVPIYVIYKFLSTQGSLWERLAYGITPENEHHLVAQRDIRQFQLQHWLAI

SMILES: Cc1ccc2c(c1)c1c(n2CCc2ccccc2)CCN(C)C1 [AVN-101, 2,8-dimethyl-5-penethyl-2,3,4,5-tetra-hydro-1h-pyrido[[4,3-B]]indole hydrochloride]
- binding [1]: does not bind
- anxiolytic effect (open/closed arm time and visits, defecations) (male BALB/c mice [2]): clear anxiolytic effects
- remaining at 0.5 h, 2 µM (CYP2D6): 0%
- increase in the QT interval over vehicle (guinea pigs): ≤ 10%
- Ki (5-HT5A receptor): 20.8 nM
- remaining at 0.5 h, 2 µM (CYP2C19): 1%
- Ki (5-HT2C receptor): 1.17 nM
- Ki (Adrenergic α2B): 0.41 to 3.6 nM
- metabolism with UDPGA only ([3]; phase 2 co-factor UDPGA only): no metabolism
- half-life at 1 µM ([3]; T1/2, +NADPH+UDPGA): 0.96 min
- half-life at 2 µM ([3]; T1/2, +NADPH+UDPGA): 2.34 min
- half-life at 1 µM ([3]; T1/2, +NADPH): 1.22 min
- half-life at 2 µM ([3]; T1/2, +NADPH): 2.36 min
- Cmax ([4]; 0.05 mg/kg): 1.9 ng/mL
- Tmax ([4]; 0.05 mg/kg): 5 min
- half-life ([4]; 0.05 mg/kg): 10.5 min
- AUC ([4]; 0.05 mg/kg, AUC0 - >t, IP 0.05 mg/kg): 0.487 ng·h/mL
- AUC ([4]; 0.05 mg/kg, AUC0 - >∞, IP 0.05 mg/kg): 0.498 ng·h/mL
- Cmax ([4]; 0.2 mg/kg): 5 ng/mL
- Tmax ([4]; 0.2 mg/kg): 15 min
- half-life ([4]; 0.2 mg/kg): 58 min
- AUC ([4]; 0.2 mg/kg, AUC0 - >t, IP 0.2 mg/kg): 5.65 ng·h/mL
- AUC ([4]; 0.2 mg/kg, AUC0 - >∞, IP 0.2 mg/kg): 6.08 ng·h/mL
- Cmax ([4]; 1 mg/kg): 23 ng/mL
- Tmax ([4]; 1 mg/kg): 15 min
- half-life ([4]; 1 mg/kg): 81 min
- AUC ([4]; 1 mg/kg, AUC0 - >t, IP 1.0 mg/kg): 25.9 ng·h/mL
- AUC ([4]; 1 mg/kg, AUC0 - >∞, IP 1.0 mg/kg): 32 ng·h/mL
- half-life ([4]; 2 mg/kg): 130 min
- Cmax ([4]; 5 mg/kg): 198 ng/mL
- Tmax ([4]; 5 mg/kg): 5 min
- concentration at 5 min ([4]; 5 mg/kg): ~650 nM
- half-life ([4]; 5 mg/kg): 136 min
- AUC ([4]; 5 mg/kg, AUC0 - >t, IP 5.0 mg/kg): 184 ng·h/mL
- AUC ([4]; 5 mg/kg, AUC0 - >∞, IP 5.0 mg/kg): 274 ng·h/mL
- binding (sodium channel (Site 2)): does not bind
- blockade of α methyl-serotonin-induced fundus contraction (5-HT2B receptor): effectively blocking
- agonistic activity (fundus contraction) (5-HT2B receptor; AVN-101 alone): lacked intrinsic agonistic activity
- QT interval (Monkeys (Macaca mulatta)): 0.22 ± 0.04 s
- heart rate (Monkeys (Macaca mulatta)): ca. 175 beats/min
- effect on deficit in novel object recognition (male BALB/c mice [5]): partially reverse
- reproductive function, male rats ([6]; 1.0 and 25.0 mg/kg intragastrically daily for 48 days): no reproductive function alteration
- effect in female rats dosed prior to pairing ([6]; daily for 15 days prior to pairing): reduction in the body mass increase of the pregnant rats and their posterity
- embryotoxic / teratogenic effect ([6]; doses up to 25.0 mg/kg, male or female): neither embryotoxic nor teratogenic effect
- mortality (male CD1 mice; 30 mg/kg PO once daily for 5 days): 12.5%
- mortality (male CD1 mice; 60 mg/kg PO once daily for 5 days): 50%
- body weight (male CD1 mice; 60 mg/kg, starting from the 4th day): statistically significant weight loss
- MTD at 5 days [7]: 10 to 30 mg/kg
- Papp (Caco-2 permeability): 19 ± 1.8 ×10⁻⁶ cm/s
- Papp B→A (Caco-2 permeability): 21 ± 2.1 ×10⁻⁶ cm/s
- Ki (5-HT7 receptor): 0.153 nM
- half-life at 1 µM ([8]; T1/2, +NADPH+UDPGA): 26.2 min
- half-life at 2 µM ([8]; T1/2, +NADPH+UDPGA): 58.9 min
- half-life at 1 µM ([8]; T1/2, +NADPH): 24.8 min
- half-life at 2 µM ([8]; T1/2, +NADPH): 87.1 min
- metabolism with UDPGA only ([8]; phase 2 co-factor UDPGA only): no metabolism
